# The source made the active and inactive calls. The calls are words filed in the database; no cut-off is given here.
# Columns and labels:
# Pseudomonas aeruginosa [1] = assay: Antibacterial activity against Pseudomonas aeruginosa ATCC 27853 assessed as growth inhibition after 48 hrs by two-fold serial dilution assay; assay type: functional; conditions: ATCC 27853, 48 h
# Procedure, shortened: (§1)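 Twofold serial broth dilution run on compounds giving inhibition zones of 13 mm or more. Organisms pre-grown in suitable broth at 37 °C, 24 h for bacteria and 48 h for fungi. Dilution series 200, 100, 50, 25, 12.5, 6.25. Each 5 mL tube inoculated with 0.1 mL and incubated 37 °C for 48 h. Tubes scored for presence or absence of growth.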
# SR = assay: Cytotoxicity against human SR cells assessed as growth inhibition at 10 uM after 48 hrs by SRB assay; assay type: functional; conditions: read-out: GI
# Procedure, shortened: (§2)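 NCI-60 one-dose primary screen run by the NCI Drug Evaluation Branch across the full 60-line panel. Single high-dose treatment with 48 h continuous drug exposure. Cell growth estimated by sulforhodamine B protein staining. Results given as percent growth of treated cells and expressed as percentage growth inhibition.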
# HT-29 = assay: Cytotoxicity against human HT-29 cells assessed as growth inhibition at 10 uM after 48 hrs by SRB assay; assay type: functional; conditions: HT-29, 48 h, read-out: GI; procedure, shortened: as §2
# A498 = assay: Cytotoxicity against human A498 cells assessed as growth inhibition at 10 uM after 48 hrs by SRB assay; assay type: functional; conditions: A498, 48 h, read-out: GI; procedure, shortened: as §2
# [2] = Cytotoxicity against human UO31 cells assessed as growth inhibition at 10 uM after 48 hrs by SRB assay; assay type: functional; conditions: UO-31, 48 h, read-out: GI; procedure, shortened: as §2
# SN12C = assay: Cytotoxicity against human SN12C cells assessed as growth inhibition at 10 uM after 48 hrs by SRB assay; assay type: functional; conditions: read-out: GI; procedure, shortened: as §2
# LOX IMVI = assay: Cytotoxicity against human LOXIMVI cells assessed as growth inhibition at 10 uM after 48 hrs by SRB assay; assay type: functional; conditions: read-out: GI; procedure, shortened: as §2
# K562 = assay: Cytotoxicity against human K562 cells assessed as growth inhibition at 10 uM after 48 hrs by SRB assay; assay type: functional; conditions: K562, 48 h, read-out: GI; procedure, shortened: as §2
# HCT-116 = assay: Cytotoxicity against human HCT116 cells assessed as growth inhibition at 10 uM after 48 hrs by SRB assay; assay type: functional; conditions: HCT-116, 48 h, read-out: GI; procedure, shortened: as §2
# SK-MEL-5 = assay: Cytotoxicity against human SK-MEL-5 cells assessed as growth inhibition at 10 uM after 48 hrs by SRB assay; assay type: functional; conditions: SK-MEL-5, 48 h, read-out: GI; procedure, shortened: as §2
# SW-620 = assay: Cytotoxicity against human SW620 cells assessed as growth inhibition at 10 uM after 48 hrs by SRB assay; assay type: functional; conditions: SW-620, 48 h, read-out: GI; procedure, shortened: as §2
# PC-3 = assay: Cytotoxicity against human PC3 cells assessed as growth inhibition at 10 uM after 48 hrs by SRB assay; assay type: functional; conditions: PC-3, 48 h, read-out: GI; procedure, shortened: as §2
# NCI-H226 = assay: Cytotoxicity against human NCI-H226 cells assessed as growth inhibition at 10 uM after 48 hrs by SRB assay; assay type: functional; conditions: NCI-H226, 48 h, read-out: GI; procedure, shortened: as §2
# SF-268 = assay: Cytotoxicity against human SF268 cells assessed as growth inhibition at 10 uM after 48 hrs by SRB assay; assay type: functional; conditions: SF-268, 48 h, read-out: GI; procedure, shortened: as §2
# IGROV-1 = assay: Cytotoxicity against human IGROV1 cells assessed as growth inhibition at 10 uM after 48 hrs by SRB assay; assay type: functional; conditions: IGROV-1, 48 h, read-out: GI; procedure, shortened: as §2
# Escherichia coli [3] = assay: Bactericidal activity against Escherichia coli ATCC 25922 after 18 hrs; assay type: functional; conditions: ATCC 25922, 18 h
# Procedure, shortened: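 Continuation of the broth-dilution MIC test. A loopful from each tube without visible growth spread on a quarter of a Mueller-Hinton agar plate and incubated 18 h. Lowest concentration giving no growth on subculture taken as the MBC.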
# Pseudomonas aeruginosa [4] = assay: Antibacterial activity against Pseudomonas aeruginosa ATCC 27853 assessed as growth inhibition at 1 mg/mL after 24 hrs by agar-cup diffusion method; assay type: functional; conditions: ATCC 27853, 24 h, read-out: DIZ
# Procedure, shortened: (§3)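 Agar-cup diffusion: 1 mL of 6 h broth culture seeded per 100 mL molten sterile agar at 45 °C and poured into plates. 8 mm cups cut, each filled with 0.1 mL of 1 mg/mL test solution. Incubated 37 °C for 24 h, 48 h for C. albicans. DMSO control per organism. Inhibition zone diameter in mm, mean of three measurements.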
# Candida albicans = assay: Antifungal activity against Candida albicans ATCC 10231 assessed as growth inhibition at 1 mg/mL after 48 hrs by agar-cup diffusion method; assay type: functional; conditions: ATCC 10231, 48 h, read-out: DIZ; procedure, shortened: as §3
# HOP-92 = assay: Cytotoxicity against human HOP92 cells assessed as growth inhibition at 10 uM after 48 hrs by SRB assay; assay type: functional; conditions: HOP-92, 48 h, read-out: GI; procedure, shortened: as §2
# RPMI-8226 = assay: Cytotoxicity against human RPMI8226 cells assessed as growth inhibition at 10 uM after 48 hrs by SRB assay; assay type: functional; conditions: RPMI-8226, 48 h, read-out: GI; procedure, shortened: as §2
# CCRF-CEM = assay: Cytotoxicity against human CCRF-CEM cells assessed as growth inhibition at 10 uM after 48 hrs by SRB assay; assay type: functional; conditions: read-out: GI; procedure, shortened: as §2
# Bacillus spizizenii [5] = assay: Antibacterial activity against Bacillus subtilis ATCC 6633 assessed as growth inhibition at 1 mg/mL after 24 hrs by agar-cup diffusion method; assay type: functional; conditions: ATCC 6633, 24 h, read-out: DIZ; procedure, shortened: as §3
# UACC-62 = assay: Cytotoxicity against human UACC62 cells assessed as growth inhibition at 10 uM after 48 hrs by SRB assay; assay type: functional; conditions: UACC-62, 48 h, read-out: GI; procedure, shortened: as §2
# [6] = Cytotoxicity against human NCI-ADR-RES cells assessed as growth inhibition at 10 uM after 48 hrs by SRB assay; assay type: functional; conditions: read-out: GI; procedure, shortened: as §2
# HCT-15 = assay: Cytotoxicity against human HCT15 cells assessed as growth inhibition at 10 uM after 48 hrs by SRB assay; assay type: functional; conditions: HCT-15, 48 h, read-out: GI; procedure, shortened: as §2
# Aspergillus niger = assay: Antifungal activity against Aspergillus niger assessed as growth inhibition at 1 mg/mL after 24 hrs by agar-cup diffusion method; assay type: functional, organism-based; procedure, shortened: as §3
# Bacillus spizizenii [7] = assay: Antibacterial activity against Bacillus subtilis ATCC 6633 assessed as growth inhibition after 48 hrs by two-fold serial dilution assay; assay type: functional; conditions: ATCC 6633, 48 h; procedure, shortened: as §1
# Staphylococcus aureus = assay: Antibacterial activity against Staphylococcus aureus ATCC 6538 assessed as growth inhibition after 48 hrs by two-fold serial dilution assay; assay type: functional; conditions: ATCC 6538, 48 h; procedure, shortened: as §1
# MDA-MB-468 = assay: Cytotoxicity against human MDA-MB-468 cells assessed as growth inhibition at 10 uM after 48 hrs by SRB assay; assay type: functional; conditions: MDA-MB-468, 48 h, read-out: GI; procedure, shortened: as §2
# Escherichia coli [8] = assay: Antibacterial activity against Escherichia coli ATCC 25922 assessed as growth inhibition after 48 hrs by two-fold serial dilution assay; assay type: functional; conditions: ATCC 25922, 48 h; procedure, shortened: as §1
# Escherichia coli [9] = assay: Antibacterial activity against Escherichia coli ATCC 25922 assessed as growth inhibition at 1 mg/mL after 24 hrs by agar-cup diffusion method; assay type: functional; conditions: ATCC 25922, 24 h, read-out: DIZ; procedure, shortened: as §3
# SK-MEL-2 = assay: Cytotoxicity against human SK-MEL-2 cells assessed as growth inhibition at 10 uM after 48 hrs by SRB assay; assay type: functional; conditions: SK-MEL-2, 48 h, read-out: GI; procedure, shortened: as §2
SMILES,MIC (Pseudomonas aeruginosa [1]) [µg/mL],inhibition of growth at 10 µM (SR) [%],inhibition of growth at 10 µM (HT-29) [%],inhibition of growth at 10 µM (A498) [%],inhibition of growth at 10 µM [2] [%],inhibition of growth at 10 µM (SN12C) [%],inhibition of growth at 10 µM (LOX IMVI) [%],inhibition of growth at 10 µM (K562) [%],inhibition of growth at 10 µM (HCT-116) [%],inhibition of growth at 10 µM (SK-MEL-5) [%],inhibition of growth at 10 µM (SW-620) [%],inhibition of growth at 10 µM (PC-3) [%],inhibition of growth at 10 µM (NCI-H226) [%],inhibition of growth at 10 µM (SF-268) [%],inhibition of growth at 10 µM (IGROV-1) [%],MBC (Escherichia coli [3]) [µg/mL],zone of inhibition at 1000 µg/mL (Pseudomonas aeruginosa [4]) [mm],zone of inhibition at 1000 µg/mL (Candida albicans) [mm],inhibition of growth at 10 µM (HOP-92) [%],inhibition of growth at 10 µM (RPMI-8226) [%],other results
CCOC(=O)c1sc(NS(=O)(=O)c2ccccc2)nc1C,100,< 10,< 10,11.6,13,< 10,< 10,< 10,43.1,< 10,< 10,< 10,< 10,< 10,93.1,50,> 13,> 13,< 10,< 10,inhibition of growth at 10 µM (CCRF-CEM): < 10%; zone of inhibition at 1000 µg/mL (Bacillus spizizenii [5]): > 13 mm; inhibition of growth at 10 µM (UACC-62): < 10%; inhibition of growth at 10 µM [6]: < 10%; inhibition of growth at 10 µM (HCT-15): < 10%; growth inhibition (GI) (Aspergillus niger): inactive; MIC (Bacillus spizizenii [7]): 100 µg/mL; MIC (Staphylococcus aureus): 25 µg/mL; inhibition of growth at 10 µM (MDA-MB-468): < 10%; MIC (Escherichia coli [8]): 50 µg/mL; zone of inhibition at 1000 µg/mL (Escherichia coli [9]): > 13 mm; inhibition of growth at 10 µM (SK-MEL-2): 97.5%
Cc1nc(NC(=S)Nc2ccc(F)cc2)sc1C(=O)NN,50,< 10,< 10,< 10,11,2.43,6.73,< 10,7.87,5.01,6.48,2.36,5.35,< 10,6.51,12.5,> 13,> 13,33.7,< 10,inhibition of growth at 10 µM (CCRF-CEM): < 10%; zone of inhibition at 1000 µg/mL (Bacillus spizizenii [5]): > 13 mm; inhibition of growth at 10 µM (UACC-62): 10.8%; inhibition of growth at 10 µM [6]: 10%; inhibition of growth at 10 µM (HCT-15): < 10%; growth inhibition (GI) (Aspergillus niger): inactive; MIC (Bacillus spizizenii [7]): 12.5 µg/mL; MIC (Staphylococcus aureus): 6.25 µg/mL; inhibition of growth at 10 µM (MDA-MB-468): 5.5%; MIC (Escherichia coli [8]): 12.5 µg/mL; zone of inhibition at 1000 µg/mL (Escherichia coli [9]): > 13 mm; inhibition of growth at 10 µM (SK-MEL-2): 30%
